Shown are actives, neighbours in structure and some others; about 1.6% of the full set was active somewhere.
PKD1 inh: inhibitors of human PKD1 kinase, biochemical, fluorescence polarization | Serine/threonine-protein kinase D1 (Homo sapiens), Q15139 | PKD1 kinase fluorescence polarization assay | inhibition, % (test concentration not listed) | 200,000 tested, 0.056% active | AID 797, 2007; in the data active = inhibition above about 50%
ABCG2 block: ABCG2 efflux pump inhibitors, primary screen, multiplex with ABCB1, IgMXP3 cells, flow cytometry; AID 1325, 2008; Broad substrate specificity ATP-binding cassette transporter ABCG2 (Homo sapiens), Q9UNQ0; JC-1 efflux; inhibition, % at 6.6 µM; 190,000 tested, 0.1% active;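 active = inhibition above 80%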;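 note: 0% = DMSO and 100% = nicardipine control wells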
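Test system: ABCG2 IgMXP3 and barcoded ABCB1 CCRF-Adr cell mix; Schedule: cells with compound and JC-1, 10 min at 25 °C, rotating, no wash; Technique: flow cytometry of retained JC-1 fluorescence; Measure: % inhibition of efflux relative to nicardipine and DMSO; Controls: nicardipine high and DMSO low controls.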
HSV augment: enhancers of HSV replication in host cells, fold increase, host cell viability | maximum fold increase | 220,000 tested, 0.005% active | HSV replication augmentation in cells; in the data active = maximum fold increase above about 1.5; inconclusive = no clear call, values can overlap the other calls; tested in PC3 cells
ABCB1 block: ABCB1 efflux pump inhibitors, primary screen, cell-based, multiplex, flow cytometry, ABCG2 counter-screen. CCRF-Adr cells, JC-1 efflux. ATP-dependent translocase ABCB1 (Homo sapiens), P08183. AID 1326, 2008. 190,000 tested, 0.067% active. inhibition, % at 6.6 µM; in the data active = inhibition above about 40%;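 note: 0% = vehicle and 100% = reference inhibitor; higher value means more JC-1 retained so stronger ABCB1 efflux block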
PHOSPHO1 block: PubChem AID 1565. Phosphoethanolamine/phosphocholine phosphatase (Homo sapiens), Q8TCT1. recombinant PHOSPHO1, absorbance phosphatase assay. inhibition, % at 13.3 µM. 290,000 tested, 1.1% active; in the data active = inhibition above about 60%
p47phox inh: p47phox/p22phox peptide binding inhibitors, primary screen, biochemical, uHTS, NADPH oxidase regulatory subunit; fluorescence polarization, 2 h; AID 1274, 2008; inhibition, % at 24.7 µM; Neutrophil cytosol factor 1 (Homo sapiens), P14598; 220,000 tested, 0.53% active;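 active = inhibition above about 30%, limit read from the data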;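 note: 0% = p47phox with labelled peptide and 100% = labelled peptide alone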
Target sequence (P14598 whole entry, looked up): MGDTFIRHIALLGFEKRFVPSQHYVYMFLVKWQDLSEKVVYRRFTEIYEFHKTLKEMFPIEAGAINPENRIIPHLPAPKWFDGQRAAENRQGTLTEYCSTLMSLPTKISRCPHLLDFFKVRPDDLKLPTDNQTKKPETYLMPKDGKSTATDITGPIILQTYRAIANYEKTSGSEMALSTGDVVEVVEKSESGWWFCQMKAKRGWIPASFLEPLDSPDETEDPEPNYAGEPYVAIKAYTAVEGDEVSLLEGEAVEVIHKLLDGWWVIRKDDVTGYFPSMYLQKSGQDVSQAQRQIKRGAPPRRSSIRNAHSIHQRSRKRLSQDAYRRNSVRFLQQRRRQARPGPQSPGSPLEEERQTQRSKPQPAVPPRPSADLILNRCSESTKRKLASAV
* = called active by the depositor; i = inactive; ? = inconclusive; nt = no result given.

SMILES | PKD1 inh | ABCG2 block | HSV augment | ABCB1 block | PHOSPHO1 block | p47phox inh
Nc1nnc(SCC(=O)c2ccc3ccccc3c2)s1 | -2 | -11 | nt | -6 | 75* | 92*
CCCc1cc(=O)c2c(O)ccc(OC)c2o1 | nt | nt | i | nt | 46 | 1
Cc1cc(C)cc(NC(=O)C2CCN(C(=O)c3cccs3)CC2)c1 | nt | nt | nt | nt | 12 | nt
Cc1ccc([N+](=O)[O-])cc1NC(=O)CN1CCCCC1 | 3 | 13 | i | 0 | 18 | -5
O=C(CSc1ncnc2nc[nH]c12)Nc1ccccc1C(F)(F)F | -6 | 3 | nt | 0 | 79* | -9
CC(C)(C)CC(=O)NC(=S)N1CCCCCC1 | 0 | 2 | i | 0 | 69* | 1
CCc1nc(SCC(=O)Nc2ccc3c(c2)OCCO3)c2oc3ccccc3c2n1 | 4 | 3 | i | 0 | 41 | 39*
CCCc1cc(=O)oc2c(C)c(OCC(=O)c3ccc(N4CCCC4)cc3)ccc12 | 1 | 28 | i | 1 | 26 | 34*
O=C(CSc1nc2ccccc2c(=O)n1CCCC(=O)N1CCCC1)NCc1ccco1 | 2 | 3 | i | 0 | -9 | 1
CNS(=O)(=O)c1cccc(C(=O)OCC(=O)N(Cc2ccccc2)C(C)(C)C)c1 | -2 | 3 | i | 1 | 4 | -6
CCCOc1ccc(C(=O)NC(=S)Nc2nc3ccccc3s2)cc1 | -9 | 3 | i | 0 | 85* | -2
Cc1csc(SCC(=O)Nc2cc(S(=O)(=O)N3CCOCC3)ccc2N2CCOCC2)n1 | nt | nt | i | nt | -119 | -7
S=c1[nH]nc(-c2ccc3ccccc3n2)o1 | -10 | 1 | i | 0 | 89* | -5
COc1ccc(-c2nc(SCC(=O)NCc3ccco3)c(-c3ccccc3)[nH]2)cc1OC | 2 | 2 | i | 0 | 63* | -17
COc1ccc(CC(=O)NCc2nnc(SCC(=O)Nc3ccccc3)n2C)cc1 | 10 | 3 | i | 2 | 37 | -5
C=C(C)c1cccc(C(C)(C)NC(=O)NCc2cccnc2)c1 | 3 | 2 | i | 1 | 41 | 2
CCOC(=O)c1cc(S(=O)(=O)N2CCCC2)cn1C | nt | nt | nt | nt | 29 | nt
Cc1nc(NC(=S)NC(=O)COc2ccc(Cl)cc2)ccc1Br | -1 | 4 | i | 0 | 13 | 4
COc1ccccc1/C=C/C=N/n1c(-c2ccccn2)n[nH]c1=S | nt | nt | i | nt | 16 | -22
c1ccc2c(-c3nnc(SCc4cn5ccccc5n4)o3)c[nH]c2c1 | -2 | 11 | i | 2 | 85* | -15
O=[N+]([O-])c1cccc(C(=S)N2CCN(c3ccccc3)CC2)c1 | 2 | 3 | i | 0 | 79* | -4
COc1ccccc1N(C)S(=O)(=O)c1ccc(C(=O)O)cc1 | -4 | 2 | i | 1 | 4 | 5
Cc1n[nH]c(=S)n1-c1ccc(Cl)cc1 | 3 | 1 | i | 0 | 16 | -7
Oc1ccc(CN2CCCc3ccccc32)c2cccnc12 | 5 | -6 | i | -7 | 74* | 12
COc1ccc(/C=C2\SC(=O)N(CC(=O)NC3C=CS(=O)(=O)C3)C2=O)cc1 (stereo not drawn) | nt | nt | nt | nt | 40 | nt
SMILES | PKD1 inh | ABCG2 block | HSV augment | ABCB1 block | PHOSPHO1 block | p47phox inh
C=CCNc1sc(C(=O)c2ccccc2)c(N)c1C#N | 14 | 0 | i | 0 | 96* | -13
O=C(CSc1ncnc2nc[nH]c12)c1ccc(Cl)cc1 | nt | nt | nt | nt | 31 | nt
CSc1nc(N2CCN(C)CC2)c2c(c1C#N)CC(C)(C)OC2 | nt | nt | i | nt | 24 | -10
O=C(CSCc1ccc(Cl)cc1)NCc1ccc2c(c1)OCO2 | -6 | 7 | nt | 1 | 26 | -15
CC(NS(C)(=O)=O)C(c1cccs1)N1CCN(Cc2ccccc2)CC1 (stereo not drawn) | -7 | 2 | i | 0 | -6 | 169*
CC(C)c1onc(C(=O)N(C)C2CCCCC2)c1[N+](=O)[O-] | 2 | 5 | i | 0 | -4 | nt

Screening results: PubChem BioAssay, several laboratories
